In ChEMBL document CHEMBL2203173 (J Med Chem, 2012):

How the values were obtained:
Mus musculus [1] = experiment: Toxicity in BALB/c nu/nu mouse xenografted with human DMS53 cells assessed as change in hematocrit level at 7.5 mg/kg, po administered for 3 times a week measured after 20 days; type: organism-based, DMS-53; parameters: dose 7.5 mg/kg, route oral; settings: in vivo, 480 h
Procedure, shortened: (§1)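 Nude mice bearing DMS-53 xenografts gavaged 3 times/week for 20 days, vehicle 30% propylene glycol/saline, vehicle controls, n = 6-11 mice/condition. Sacrifice on day 20. Organ weights and hematological indices recorded. Spleen, kidney, liver, heart, lungs and brain examined histologically, hearts stained with Gomori Trichrome for fibrosis.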

Mus musculus [2] = experiment: Toxicity in BALB/c nu/nu mouse xenografted with human DMS53 cells assessed as change in lung weight at 7.5 mg/kg, po administered for 3 times a week measured after 20 days; type: organism-based, DMS-53; parameters: dose 7.5 mg/kg, route oral; settings: in vivo, 480 h; procedure, shortened: as §1
Mus musculus [3] = experiment: Toxicity in BALB/c nu/nu mouse xenografted with human DMS53 cells assessed as change in hemoglobin level at 3 mg/kg, iv administered for 5 days a week measured after 21 days; type: organism-based, DMS-53; parameters: dose 3 mg/kg, route intravenous; settings: in vivo, 504 h
Procedure, shortened: (§2)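 DMS-53 xenografts in nude mice; dosing started at 100 mm3 tumor volume. Agents given iv via tail vein, 5 days/week for 21 days, vehicle 30% propylene glycol/saline, vehicle-treated controls. Mice sacrificed day 21. Body and organ weights and hematological indices recorded. Spleen, kidney, liver, heart, lungs and brain were stained with H&E, Perls' and Gomori Trichrome and read by an independent veterinary pathologist.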

Mus musculus [4] = experiment: Toxicity in BALB/c nu/nu mouse xenografted with human DMS53 cells assessed as change in RBC count at 3 mg/kg, iv administered for 5 days a week measured after 21 days; type: organism-based, DMS-53; parameters: dose 3 mg/kg, route intravenous; settings: in vivo, 504 h
Mus musculus [5] = experiment: Toxicity in BALB/c nu/nu mouse xenografted with human DMS53 cells assessed as hepatocellular fibrosis at 3 mg/kg, iv administered for 5 days a week measured after 21 days by hematoxylin and eosin staining method; type: organism-based, DMS-53; parameters: dose 3 mg/kg, route intravenous; settings: in vivo, 504 h
Procedure, shortened: (§3)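 Nude mice with DMS-53 xenografts dosed by tail-vein iv injection in 30% propylene glycol/saline, starting at 100 mm3 tumour volume, 5 days/week for 21 days. Spleen, kidney, liver, heart, lungs and brain were stained with H&E, Perls' (Fe loading) and Gomori Trichrome (fibrosis) by standard methods, and an independent veterinary pathologist examined them.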

Mus musculus [6] = experiment: Toxicity in human DMS53 cells xenografted BALB/c nu/nu mouse assessed as change in organ weight at 6 mg/kg, iv administered for 5 days a week measured after 21 days; type: organism-based, DMS-53; parameters: dose 6 mg/kg, route intravenous; settings: in vivo, 504 h
Procedure, shortened: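 DMS-53 xenograft-bearing nude mice, treatment started at 100 mm3 tumour volume: iv tail-vein dosing in 30% propylene glycol/saline, 5 days/week for 21 days. Organs were weighed at sacrifice and compared with vehicle-control mice.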

Mus musculus [7] = experiment: Toxicity in BALB/c nu/nu mouse xenografted with human DMS53 cells assessed as change in reticulocyte count at 6 mg/kg, iv administered for 5 days a week measured after 21 days; type: organism-based, DMS-53; parameters: dose 6 mg/kg, route intravenous; settings: in vivo, 504 h
Procedure, shortened: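 Nude mice carrying DMS-53 xenografts (treatment from 100 mm3) received iv tail-vein doses in 30% propylene glycol/saline, 5 days/week for 21 days. Hematological indices (RBC, hemoglobin, hematocrit, reticulocytes, WBC, platelets) were then compared with vehicle controls.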

Mus musculus [8] = experiment: Toxicity in BALB/c nu/nu mouse xenografted with human DMS53 cells assessed as change in lungs histology at 3 mg/kg, iv administered for 5 days a week measured after 21 days by hematoxylin and eosin staining method; type: organism-based, DMS-53; parameters: dose 3 mg/kg, route intravenous; settings: in vivo, 504 h; procedure, shortened: as §2
Mus musculus [9] = experiment: Toxicity in BALB/c nu/nu mouse xenografted with human DMS53 cells assessed as change in body weight at 3 mg/kg, iv administered for 5 days a week measured after 21 days; type: organism-based, DMS-53; parameters: dose 3 mg/kg, route intravenous; settings: in vivo, 504 h; procedure, shortened: as §2
Mus musculus [10] = experiment: Toxicity in BALB/c nu/nu mouse xenografted with human DMS53 cells assessed as hepatocellular necrosis at 6 mg/kg, iv administered for 5 days a week measured after 21 days by hematoxylin and eosin staining method; type: organism-based, DMS-53; parameters: dose 6 mg/kg, route intravenous; settings: in vivo, 504 h; procedure, shortened: as §3
Mus musculus [11] = experiment: Toxicity in BALB/c nu/nu mouse xenografted with human DMS53 cells assessed as cardiac fibrosis at 3 mg/kg, iv administered for 5 days a week measured after 21 days by […]; type: organism-based, Heart, DMS-53; parameters: dose 3 mg/kg, route intravenous; settings: in vivo, 504 h
Procedure, shortened: (§4)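 DMS-53 xenograft nude mice given agents iv by tail vein 5 days/week in 30% propylene glycol/saline for 21 days. At sacrifice, heart sections were stained with Gomori Trichrome to detect fibrosis. Spleen, kidney, liver, heart, lungs and brain were also stained with H&E and Perls' and examined by an independent veterinary pathologist.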

Mus musculus [12] = experiment: Cardiotoxicity in BALB/c nu/nu mouse xenografted with human DMS53 cells at 3 mg/kg, iv administered for 5 days a week measured after 21 days; type: toxicity, organism-based, DMS-53; parameters: dose 3 mg/kg, route intravenous; settings: in vivo, 504 h; procedure, shortened: as §4
Mus musculus [13] = experiment: Toxicity in BALB/c nu/nu mouse xenografted with human DMS53 cells assessed as change in hemoglobin level at 6 mg/kg, iv administered for 5 days a week measured after 21 days; type: organism-based, DMS-53; parameters: dose 6 mg/kg, route intravenous; settings: in vivo, 504 h; procedure, shortened: as §2
Mus musculus [14] = experiment: Toxicity in BALB/c nu/nu mouse xenografted with human DMS53 cells assessed as change in RBC count at 6 mg/kg, iv administered for 5 days a week measured after 21 days; type: organism-based, DMS-53; parameters: dose 6 mg/kg, route intravenous; settings: in vivo, 504 h
Mus musculus [15] = experiment: Cardiotoxicity in BALB/c nu/nu mouse xenografted with human DMS53 cells at 8 mg/kg, iv administered for 5 days a week measured after 21 days; type: toxicity, organism-based, DMS-53; parameters: dose 8 mg/kg, route intravenous; settings: in vivo, 504 h; procedure, shortened: as §4
Mus musculus [16] = experiment: Toxicity in BALB/c nu/nu mouse xenografted with human DMS53 cells assessed as change in heart weight at 20 mg/kg, po administered for 3 times a week measured after 20 days; type: organism-based, DMS-53; parameters: dose 20 mg/kg, route oral; settings: in vivo, 480 h; procedure, shortened: as §1
Mus musculus [17] = experiment: Toxicity in BALB/c nu/nu mouse xenografted with human DMS53 cells assessed as change in body weight at 4 mg/kg, iv administered for 5 days a week measured after 21 days; type: organism-based, DMS-53; parameters: dose 4 mg/kg, route intravenous; settings: in vivo, 504 h; procedure, shortened: as §2
Mus musculus [18] = experiment: Toxicity in BALB/c nu/nu mouse xenografted with human DMS53 cells assessed as change in lungs histology at 4 mg/kg, iv administered for 5 days a week measured after 21 days by hematoxylin and eosin staining method; type: organism-based, DMS-53; parameters: dose 4 mg/kg, route intravenous; settings: in vivo, 504 h; procedure, shortened: as §2
Mus musculus [19] = experiment: Toxicity in BALB/c nu/nu mouse xenografted with human DMS53 cells assessed as change in brain histology at 8 mg/kg, iv administered for 5 days a week measured after 21 days by hematoxylin and eosin staining method; type: organism-based, DMS-53; parameters: dose 8 mg/kg, route intravenous; settings: in vivo, 504 h; procedure, shortened: as §2
Mus musculus [20] = experiment: Toxicity in BALB/c nu/nu mouse xenografted with human DMS53 cells assessed as change in hematopoetic cells in splenic red pulp at 8 mg/kg, iv administered for 5 days a week measured after 21 days by hematoxylin and eosin staining method; type: organism-based, DMS-53; parameters: dose 8 mg/kg, route intravenous; settings: in vivo, 504 h; procedure, shortened: as §2
Mus musculus [21] = experiment: Toxicity in BALB/c nu/nu mouse xenografted with human DMS53 cells assessed as hepatocellular fibrosis at 8 mg/kg, iv administered for 5 days a week measured after 21 days by hematoxylin and eosin staining method; type: organism-based, DMS-53; parameters: dose 8 mg/kg, route intravenous; settings: in vivo, 504 h; procedure, shortened: as §3
Mus musculus [22] = experiment: Toxicity in BALB/c nu/nu mouse xenografted with human DMS53 cells assessed as change in hemoglobin level at 8 mg/kg, iv administered for 5 days a week measured after 21 days; type: organism-based, DMS-53; parameters: dose 8 mg/kg, route intravenous; settings: in vivo, 504 h; procedure, shortened: as §2
Mus musculus [23] = experiment: Toxicity in BALB/c nu/nu mouse xenografted with human DMS53 cells assessed as change in lung weight at 20 mg/kg, po administered for 3 times a week measured after 20 days; type: organism-based, DMS-53; parameters: dose 20 mg/kg, route oral; settings: in vivo, 480 h; procedure, shortened: as §1
Mus musculus [24] = experiment: Toxicity in BALB/c nu/nu mouse xenografted with human DMS53 cells assessed as hepatocellular necrosis at 8 mg/kg, iv administered for 5 days a week measured after 21 days by hematoxylin and eosin staining method; type: organism-based, DMS-53; parameters: dose 8 mg/kg, route intravenous; settings: in vivo, 504 h; procedure, shortened: as §3
Mus musculus [25] = experiment: Toxicity in BALB/c nu/nu mouse xenografted with human DMS53 cells assessed as cardiac fibrosis at 4 mg/kg, iv administered for 5 days a week measured after 21 days by […]; type: organism-based, Heart, DMS-53; parameters: dose 4 mg/kg, route intravenous; settings: in vivo, 504 h; procedure, shortened: as §4

CCN(C)C(=S)NN=C(c1ccccn1)c1ccccn1.Cl
Activity (Mus musculus [1]): Toxic | Activity (Mus musculus [2]): Non-toxic | Activity (Mus musculus [3]): Non-toxic | Activity (Mus musculus [4]): Non-toxic | Activity (Mus musculus [5]): Non-toxic | Activity (Mus musculus [6]): Toxic | Activity (Mus musculus [7]): Toxic | Activity (Mus musculus [8]): Non-toxic | Activity (Mus musculus [9]): Non-toxic | Activity (Mus musculus [10]): Non-toxic | Activity (Mus musculus [11]): Non-toxic | Activity (Mus musculus [12]): Non-toxic | Activity (Mus musculus [13]): Non-toxic | Activity (Mus musculus [14]): Non-toxic

CN(C(=S)NN=C(c1ccccn1)c1ccccn1)C1CCCCC1.Cl
Activity (Mus musculus [15]): Non-toxic | Activity (Mus musculus [16]): Non-toxic | Activity (Mus musculus [17]): Non-toxic | Activity (Mus musculus [18]): Non-toxic | Activity (Mus musculus [19]): Non-toxic | Activity (Mus musculus [20]): Non-toxic | Activity (Mus musculus [21]): Non-toxic | Activity (Mus musculus [22]): Toxic | Activity (Mus musculus [23]): Non-toxic | Activity (Mus musculus [24]): Non-toxic | Activity (Mus musculus [25]): Non-toxic
